By inhibition is commonly meant the percentage by which the read-out fell short of the control. For orientation: inhibition in vivo means the drop in the measured response relative to a control, in per cent.

The values that follow come from ChEMBL document CHEMBL1152900, “Synthesis and evaluation of the antioxidant and anti-inflammatory activity of novel coumarin-3-aminoamides and their alpha-lipoic acid adducts” (Eur J Med Chem, 2009).

Activity calls are given as the source filed them. The rule behind the calls is not given here.

Data set [1] can be described thus: Antioxidant activity against hydroxyl radical assessed as inhibition of formaldehyde production at 0.1 mM after 30 mins relative to DMSO. Format: functional. On the set-up: scale not given: the % may be the effect or the level left. In a few lines: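 Hydroxyl radicals were generated with Fe3+, DMSO 33 mM and ascorbic acid 10 mM in 50 mM phosphate buffer, pH 7.4, with test compound at 0.1 mM final. Mixtures were incubated 30 min at 37 °C, stopped with CCl3COOH (17% w/v), and formaldehyde was read spectrophotometrically at 412. At least triplicate.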

A short description of data set [2]: Acute toxicity in rat assessed as survival up to 0.5 mmol/kg after 24 hrs. Format: organism-based. The note with it: in vivo, read-out: Activity. In a few lines:
(§1)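 Rats were split into 5 groups of 6–8 animals each and injected with graded doses of 0.1–0.5 mmol/kg body weight. Animals were then scored for survival and examined macroscopically and at autopsy.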

Data set [3] concerns Rattus norvegicus. Description: Acute toxicity in rat assessed as mortality up to 0.5 mmol/kg after 24 hrs by macroscopic analysis. The class given is organism-based. The conditions noted are these: in vivo. In a few lines:
as §1

Data set [4] concerns Rattus norvegicus. In words: Acute toxicity in rat assessed as mortality up to 0.5 mmol/kg after 24 hrs by autopsy. Format: organism-based. The conditions noted are these: in vivo. In a few lines: as §1
The subject of a further data set is Glycine max. In words: Inhibition of soybean lipoxygenase assessed as conversion of sodium linoleate to 13-hydroperoxylinoleic acid at 0.1 mM. In a few lines:
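Soybean lipoxygenase (enzyme solution 1/9 × 10^-4 w/v in saline) was incubated at room temperature with sodium linoleate 0.1 mM and test compounds in ethanol. Conversion to 13-hydroperoxylinoleic acid was followed at 234 nm and compared with a standard inhibitor. At least triplicate.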

In data set [5] the test system is Rattus norvegicus. Description: In vivo antiinflammatory activity in Fisher 344 rat assessed as inhibition of carrageenan-induced paw edema at 0.01 mmol/kg, ip administered simultaneously with carrageenan measured after 3.5 hrs. Format: functional. The note with it: Fisher 344, ip. In a few lines:
(§2)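 Rats of both sexes (pregnant females excluded), bred in-house and fasted during the experiment; 6–15 per group, run twice. Test agents were suspended in water with a few drops of Tween 80 and given ip at the time of carrageenin injection. Rats were killed 3.5 h later. Injected minus uninjected paw weight gave % edema inhibition versus water-treated controls.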
A general note: In the carrageenan paw model, swelling and tenderness develop within hours.

A short description of data set [6]: Antioxidant activity assessed as reduction of DPPH activity at 0.1 mM after 20 mins. Format: functional. On the set-up: scale not given: the % may be the effect or the level left. In a few lines:
(§3)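 DPPH at 0.05 mM final in absolute ethanol was mixed with test compounds in ethanol at 0.1 or 0.5 mM final, with ethanol as the control. After 20 and 60 min at room temperature, absorbance was read at 517 nm. At least triplicate.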
(In general: The DPPH test is a chemical assay of radical scavenging.)

Data set [7] in a line: Antioxidant activity assessed as reduction of DPPH activity at 0.1 mM after 60 mins. On the set-up: scale not given: the % may be the effect or the level left. The class given is functional. In a few lines:
as §3

Data set [8] in a line: Antioxidant activity assessed as reduction of DPPH activity at 0.5 mM after 20 mins. Format: functional. On the set-up: scale not given: the % may be the effect or the level left. In a few lines: as §3
A short description of data set [9]: Antioxidant activity assessed as reduction of DPPH activity at 0.5 mM after 60 mins. On the set-up: scale not given: the % may be the effect or the level left. The class given is functional. In a few lines:
as §3

Data set [10] concerns Rattus norvegicus. In words: Antiinflammatory activity in Fisher 344 rat assessed as inhibition of carrageenan-induced paw edema at 0.01 mmol/kg, ip administered simultaneously with carrageenan measured after 3.5 hrs. The conditions noted are these: Fisher 344, ip. The class given is functional. In a few lines: as §2
Data set [11] concerns Rattus norvegicus. Description: Antiinflammatory activity in Fisher 344 rat assessed as inhibition of carrageenan-induced paw edema at 0.001 mmol/kg, ip administered simultaneously with carrageenan measured after 3.5 hrs. The class given is functional. The conditions noted are these: Fisher 344, ip.

Regarding `NCCCCCCNC(=O)c1c(O)oc2ccccc2c1=O`, the Activity in data set [1] was 100%; with Rattus norvegicus [3], “Non-toxic”; in the data set with Rattus norvegicus [4] it was “Non-toxic”; in data set [6], 3%; in data set [7], 3%; in data set [8] it was 5%. The Activity in data set [9] amounted to 5%. In addition, in [2], the survival at 24 h was determined as 80%. In addition, in the data set with Glycine max, the inhibition came out at 52%. Also, in the data set on Rattus norvegicus [5], the inhibition in vivo at 10 µmol/kg turned out to be 49%.

As for `Cc1c(C)c2c(c(C)c1O)CCC(C)(C(=O)O)O2` (stereo not given), the Activity in data set [1] was found to be 88.2%.

On to `O=C(CCCCC1CCSS1)NCCCCCCCCNC(=O)c1c(O)c2ccccc2oc1=O` (stereo not given), for which the result in data set [1] was inactive. Also, in data set [2], the survival at 24 h worked out at 80%. Moreover, the Activity entry in the data set on Rattus norvegicus [3] is “Non-toxic”; in the data set on Rattus norvegicus [4] it was “Non-toxic”; in data set [6], 21%; in data set [7] it was 21%; in [8] it was 32%; in data set [9] it was 25%. Moreover, the inhibition in the data set with Glycine max turned out to be 33%. Further, in the data set with Rattus norvegicus [5], the inhibition in vivo at 10 µmol/kg amounted to 43%.

Regarding `CC(Cc1ccc(O)c(O)c1)C(C)Cc1ccc(O)c(O)c1` (stereo not given), in the data set with Glycine max, the inhibition worked out at 84%. In addition, the values for the Activity in [7], in [8] and in data set [9] were 83%, 97% and 98%, respectively.

Turning to `O=C(O)CCCCC1CCSS1` (stereo not drawn) [LIPOIC ACID, ALPHA], the Activity in data set [1] turned out to be 38.6%; in data set [6] it was 20%; in data set [7], 27%; in [8], 5%; in [9], 7%. Moreover, the inhibition in the data set on Glycine max worked out at 29.1%. The inhibition in vivo at 10 µmol/kg in the data set with Rattus norvegicus [5] is 29.6%.

For the compound `NCCNC(=O)c1c(O)c2ccccc2oc1=O`, the Activity in data set [1] is 91%; in the data set on Rattus norvegicus [3], “Non-toxic”; in the data set with Rattus norvegicus [4] it was “Non-toxic”; in data set [6], 42%; in data set [7], 25%. For the same compound, the survival at 24 h in [2] came to 80%. The inhibition in the data set on Glycine max is 100%. Moreover, the inhibition in vivo at 10 µmol/kg with Rattus norvegicus [5] was 59%. For the same compound, the result in data set [8] and in [9] was inactive.

Take `Nc1ccccc1NC(=O)c1c(O)c2ccccc2oc1=O`: the result in [1] was inactive. In addition, the survival at 24 h in data set [2] was 80%. Further, the Activity result is “Non-toxic” with Rattus norvegicus [3]; “Non-toxic” in the data set with Rattus norvegicus [4]; 90% in [6]; 93% in [7]; 85% in data set [8]; 83% in [9]. In addition, the inhibition in the data set on Glycine max is 23%. Also, the inhibition in vivo at 10 µmol/kg in the data set with Rattus norvegicus [5] turned out to be 57%.

As to `Cc1ccc2oc(=O)c(C(=O)NCCCCCCCCN)c(O)c2c1`, the Activity in data set [1] was 100%; in the data set on Rattus norvegicus [3], “Non-toxic”; in the data set on Rattus norvegicus [4] it was “Non-toxic”; in data set [6], 58%; in data set [7] it was 68%; in data set [8] it was 72%. Further, in data set [9], the Activity turned out to be 78%. The survival at 24 h in data set [2] was 80%. For the same compound, in the data set on Glycine max, the inhibition turned out to be 30%. Besides, the inhibition in vivo at 10 µmol/kg in the data set on Rattus norvegicus [5] is 59%.

As for `O=C(CCCCC1CCSS1)NCCCCCCNC(=O)c1c(O)c2ccccc2oc1=O` (stereo not given), the Activity in data set [1] was 96%; in the data set on Rattus norvegicus [3], “Non-toxic”; in the data set on Rattus norvegicus [4], “Non-toxic”; in data set [6] it was 15%; in data set [7], 18%; in data set [8], 23%. Also, the Activity in [9] was found to be 12%. Moreover, in data set [2], the survival at 24 h came out at 80%. Moreover, the inhibition in the data set on Glycine max was 18%. Further, the inhibition in vivo at 10 µmol/kg in the data set on Rattus norvegicus [10] worked out at 72%. The inhibition in vivo at 1 µmol/kg in the data set on Rattus norvegicus [11] came out at 61%.

For the compound `Cc1ccc2oc(=O)c(C(=O)NCCN)c(O)c2c1`, the Activity is 100% in data set [1]; “Non-toxic” with Rattus norvegicus [3]; “Non-toxic” in the data set with Rattus norvegicus [4]; 48% in [6]; 59% in data set [7]; 70% in data set [8]. Further, the Activity in [9] was found to be 65%. Also, in data set [2], the survival at 24 h turned out to be 80%. Further, the inhibition in the data set with Glycine max was determined as 14%. Besides, in the data set with Rattus norvegicus [5], the inhibition in vivo at 10 µmol/kg was found to be 59%.

In the case of `Cc1ccc2oc(=O)c(C(=O)Nc3ccccc3N)c(O)c2c1`, the Activity in data set [1] was 100%; in the data set on Rattus norvegicus [3], “Non-toxic”; with Rattus norvegicus [4] it was “Non-toxic”; in data set [6] it was 74%; in data set [7] it was 65%; in data set [8], 70%. The Activity in data set [9] is 78%. For the same compound, the survival at 24 h in data set [2] came to 80%. Also, the inhibition with Glycine max came out at 22%. Moreover, the inhibition in vivo at 10 µmol/kg with Rattus norvegicus [5] was found to be 60%.

With `Cc1ccc2oc(=O)c(C(=O)NCCCCCCCCNC(=O)CCCCC3CCSS3)c(O)c2c1` (stereo not given), the Activity in data set [1] is 100%; in the data set on Rattus norvegicus [3] it was “Non-toxic”; with Rattus norvegicus [4], “Non-toxic”; in data set [6], 69%; in data set [7] it was 65%; in data set [8], 89%. Also, the Activity in [9] is 87%. Further, the survival at 24 h in data set [2] was determined as 80%. In addition, in the data set with Glycine max, the inhibition came out at 8.3%. Besides, the inhibition in vivo at 10 µmol/kg in the data set on Rattus norvegicus [10] was 73%. Further, the inhibition in vivo at 1 µmol/kg in the data set with Rattus norvegicus [11] came to 60%.

As to `CCOC(=O)c1c(O)oc2ccccc2c1=O`, the Activity in data set [1] is 91%; in the data set with Rattus norvegicus [3], “Non-toxic”; in the data set on Rattus norvegicus [4] it was “Non-toxic”; in data set [6], 15%; in data set [7] it was 27%; in data set [8], 20%. In addition, in [9], the Activity was 13%. In addition, the survival at 24 h in [2] is 80%. Also, the inhibition in the data set with Glycine max amounted to 93%. Besides, in the data set with Rattus norvegicus [5], the inhibition in vivo at 10 µmol/kg was 63%.

For the compound `COc1ccc2c(c1)c(CC(=O)O)c(C)n2C(=O)c1ccc(Cl)cc1` [INDOMETHACIN], in the data set with Rattus norvegicus [5], the inhibition in vivo at 10 µmol/kg was found to be 47%.

As to `CCOC(=O)c1c(O)c2cc(C)ccc2oc1=O`, the Activity in data set [1] is 81%; in the data set on Rattus norvegicus [3] it was “Non-toxic”; in the data set on Rattus norvegicus [4], “Non-toxic”; in [6] it was 18%; in data set [7] it was 8%; in data set [8], 20%. Also, the Activity in data set [9] was 33%. In addition, the survival at 24 h in [2] turned out to be 80%. Besides, in the data set with Glycine max, the inhibition came out at 93%. In addition, in the data set on Rattus norvegicus [5], the inhibition in vivo at 10 µmol/kg worked out at 41%.

On to `NCCCCCCCCNC(=O)c1c(O)c2ccccc2oc1=O`, for which the result in data set [1] was inactive. Further, the survival at 24 h in data set [2] was 80%. The Activity entry with Rattus norvegicus [3] is “Non-toxic”; in the data set on Rattus norvegicus [4], “Non-toxic”; in data set [6] it was 17%; in data set [7], 8%; in data set [8] it was 9%; in data set [9], 19%. Also, in the data set on Glycine max, the inhibition result is “inactive”. The inhibition in vivo at 10 µmol/kg in the data set on Rattus norvegicus [5] was determined as 48%.
